According to ChEMBL document CHEMBL1142373 (J Med Chem, 2008):
Converted amounts (≈) assume the structure as drawn.

Key:
Plasmodium falciparum [1] = assay: Antiplasmodial activity against chloroquine-resistant Plasmodium falciparum W2 by [3H]hypoxanthine incorporation; format: functional, organism-based
Plasmodium falciparum [2] = assay: Antiplasmodial activity against chloroquine-sensitive Plasmodium falciparum D10 by parasite lactate dehydrogenase assay; conditions: D10, 72 h
Plasmodium falciparum [3] = assay: Antiplasmodial activity against chloroquine-resistant Plasmodium falciparum K1 by [3H]hypoxanthine incorporation; format: functional, organism-based
Plasmodium falciparum [4] = assay: Antiplasmodial activity against chloroquine-sensitive Plasmodium falciparum 3D7 by [3H]hypoxanthine incorporation; format: functional, organism-based
Pichia kudriavzevii = assay: Antifungal activity against Candida krusei ATCC 6258; format: functional
[5] = Cytotoxicity against human KB cells by MTT assay; format: cell-based; conditions: read-out: TC50 (the source's name)
Candida albicans = assay: Antifungal activity against Candida albicans; format: functional
Aspergillus flavus = assay: Antifungal activity against Aspergillus flavus ATCC 204304; format: functional
Cryptococcus neoformans = assay: Antifungal activity against Cryptococcus neoformans; format: functional
Plasmodium chabaudi [6] = assay: Antimalarial activity against Plasmodium chabaudi AS infected CD1 mice (Mus musculus) assessed as suppression of parasitaemia at 50mg/kg, perorally after 4 days; format: functional
Procedure, shortened: (§1)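 Female CD1 mice (20–25 g) got 0.2 mL i.v. of donor blood diluted to 1% parasitaemia (1 × 10^7 infected erythrocytes/mL). Oral dosing started 2–4 h post-inoculation as a 0.2 mL bolus once daily for 4 days, in 10% Tween-80/EtOH plus sterile PBS. On day 5, Giemsa-stained smears were read by microscopy. % suppression = [(C−T)/C]×100; five mice per group.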

Candida parapsilosis = assay: Antifungal activity against Candida parapsilosis ATCC 22019; format: functional; conditions: Lodderomyces parapsilosis
Plasmodium berghei [7] = assay: Reduced parasitemia in Plasmodium berghei ANKA infected CD1 mice (Mus musculus) at 150 mg/kg peroral dose after 4 days; format: functional; set-up: scale not given: the % may be the effect or the level left; conditions: route oral; procedure, shortened: as §1
Aspergillus fumigatus [8] = assay: Antifungal activity against Aspergillus fumigatus; format: functional
Aspergillus fumigatus [9] = assay: Antifungal activity against itraconazole resistant Aspergillus fumigatus; format: functional
[10] = Cytotoxicity against human lymphocytes after 48 hrs by MTT assay; format: cell-based, Lymphocyte; conditions: read-out: TC50
Procedure, shortened: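 Donor PBMC were separated on Ficoll-Hypaque and stimulated with 5 µg/mL PHA, then plated at 20000 cells/well. Compounds in DMSO were added 12 h later and left 48 h. Read-out was MTT formazan (2 h, 37 °C), extracted overnight in SDS/DMF buffer, with OD at 570 nm. TC50 is reported; at least two runs in triplicate.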

[11] = Cytotoxicity against mouse NSO cells after 48 hrs by MTT assay; format: cell-based; conditions: read-out: TC50
Procedure, shortened: (§2)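 NSO (3000 cells/well) and Daudi (300 cells/well) cells were grown in RPMI 1640 with 5% FCS. Compounds in DMSO were added 12 h after plating and left 48 h. MTT was then added (20 µL of 5 mg/mL stock, 2 h, 37 °C), followed by SDS/DMF lysis buffer overnight, with OD read at 570 nm. TC50 is reported; at least two experiments in triplicate.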

[12] = Lipophilicity, Log D at pH 5.5; format: physicochemical; conditions: buffer
[13] = Lipophilicity, Log D at pH 7.2; format: physicochemical; conditions: buffer
Plasmodium berghei [14] = assay: Reduced parasitemia in Plasmodium berghei ANKA infected CD1 mice (Mus musculus) at 30 mg/kg dose after 4 days; set-up: scale not given: the % may be the effect or the level left
[15] = Lipophilicity, Log D at pH 7.4; format: physicochemical; conditions: buffer
[16] = Cytotoxicity against human Daudi cells after 48 hrs by MTT assay; format: cell-based; conditions: read-out: TC50; procedure, shortened: as §2
Plasmodium falciparum [17] = assay: Antiplasmodial activity against chloroquine-sensitive Plasmodium falciparum D10 by [3H]hypoxanthine incorporation; format: functional, organism-based
Plasmodium chabaudi [18] = assay: Antimalarial activity against Plasmodium chabaudi AS infected CD1 mice (Mus musculus) assessed as suppression of parasitaemia at 10 mg/kg, perorally after 4 days; format: functional; conditions: route oral; procedure, shortened: as §1
Plasmodium berghei [19] = assay: Reduced parasitemia in Plasmodium berghei ANKA infected CD1 mice (Mus musculus) at 10 mg/kg peroral dose after 4 days; format: functional; set-up: scale not given: the % may be the effect or the level left; conditions: route oral; procedure, shortened: as §1

Row | Structure (SMILES) | IC50 (Plasmodium falciparum [1]) [µM] | IC50 (Plasmodium falciparum [2]) [µM] | IC50 (Plasmodium falciparum [3]) [µM] | IC50 (Plasmodium falciparum [4]) [µM] | CC50 [5] [µM] | further results
1 | Clc1cccc(C(c2ccc(CN3CCCC3)cc2)(c2cccs2)n2ccnc2)c1 (racemic) | 1.04 | 7.17 | 1.27 | 4.27 |  | 
2 | Clc1ccc2c(C(c3ccc(CN4CCCC4)cc3)n3ccnc3)ccnc2c1 (racemic) | 1.17 | 1.63 | 0.745 | 1.81 |  | 
3 | Clc1ccccc1C(c1ccccc1)(c1ccccc1)n1ccnc1 [CLOTRIMAZOLE] |  |  |  |  | 88.1 | MIC (Pichia kudriavzevii): 2 µg/mL (≈ 5.8 µM); MIC (Candida albicans): 0.03 µg/mL (≈ 0.087 µM); MIC (Aspergillus flavus): 4 µg/mL (≈ 11.6 µM); MIC (Cryptococcus neoformans): 2 µg/mL (≈ 5.8 µM); Activity (Plasmodium chabaudi [6]): 6%; MIC (Candida parapsilosis): 2 µg/mL (≈ 5.8 µM); Activity (Plasmodium berghei [7]): 28.3%; MIC (Aspergillus fumigatus [8]): 4 µg/mL (≈ 11.6 µM); MIC (Aspergillus fumigatus [9]): 4 µg/mL (≈ 11.6 µM)
4 | Fc1ccc(C(c2ccc(CN3CCCC3)cc2)(c2ccnc3cc(Cl)ccc23)n2ccnc2)cc1 (racemic) | 0.002 | 0.0858 | 0.067 | 0.0669 | 33 | MIC (Pichia kudriavzevii): > 32 µg/mL; MIC (Candida albicans): 8 µg/mL (≈ 16.1 µM); MIC (Aspergillus flavus): > 32 µg/mL; MIC (Cryptococcus neoformans): > 32 µg/mL; Activity (Plasmodium chabaudi [6]): 99.4%; MIC (Candida parapsilosis): > 32 µg/mL; MIC (Aspergillus fumigatus [8]): > 32 µg/mL
5 | Clc1ccc(C(c2ccccc2)(c2ccc(CN3CCCC3)cc2)n2ccnc2)cc1 (racemic) |  |  |  |  |  | MIC (Pichia kudriavzevii): 16 µg/mL (≈ 37.4 µM); CC50 at 48 h [10]: 70.3 µM; CC50 at 48 h [11]: 51.5 µM; logD [12]: 1.72; MIC (Candida albicans): 32 µg/mL (≈ 74.8 µM); MIC (Aspergillus flavus): > 32 µg/mL; MIC (Cryptococcus neoformans): 32 µg/mL (≈ 74.8 µM); Activity (Plasmodium chabaudi [6]): 94.8%; MIC (Candida parapsilosis): 32 µg/mL (≈ 74.8 µM); logD [13]: 3.13; Activity (Plasmodium berghei [14]): 37.6%; logD [15]: 3.33; MIC (Aspergillus fumigatus [8]): > 32 µg/mL; CC50 at 48 h [16]: 58.5 µM
6 | Clc1cccc(C(c2ccnc3ccccc23)n2ccnc2)c1 (racemic) | > 10 |  | 4.29 | > 10 |  | IC50 (Plasmodium falciparum [17]): > 10 µM
7 | Clc1ccc2c(C(c3ccccc3)(c3ccc(CN4CCCC4)cc3)n3ccnc3)ccnc2c1 (racemic) | 0.01 | 0.168 | 0.06 | 0.148 | 51.8 | 
8 | Clc1cccc(C(c2ccc(CN3CCCC3)cc2)(c2ccoc2)n2ccnc2)c1 (racemic) | 0.167 | 0.238 |  | 0.101 |  | 
9 | Clc1ccc(C(c2ccccc2)(c2ccc(CN3CCOCC3)cc2)n2ccnc2)cc1 (racemic) |  | 0.726 |  | 0.561 |  | CC50 at 48 h [10]: 13.3 µM; CC50 at 48 h [11]: 16 µM; CC50 at 48 h [16]: 15.6 µM
10 | Clc1ccc(C(c2ccc(CN3CCCC3)cc2)(c2ccc(CN3CCCC3)cc2)n2ccnc2)cc1 | 0.0392 | 0.0484 | 0.0117 | 0.0261 |  | MIC (Pichia kudriavzevii): > 32 µg/mL; CC50 at 48 h [10]: 68.5 µM; CC50 at 48 h [11]: 47 µM; logD [12]: 0.67; MIC (Candida albicans): > 32 µg/mL; MIC (Aspergillus flavus): > 32 µg/mL; MIC (Cryptococcus neoformans): > 32 µg/mL; Activity (Plasmodium chabaudi [6]): 94%; MIC (Candida parapsilosis): > 32 µg/mL; logD [13]: 1.4; logD [15]: 1.56; MIC (Aspergillus fumigatus [8]): > 32 µg/mL; CC50 at 48 h [16]: 58.7 µM
11 | CCN(CC)CCCC(C)Nc1ccnc2cc(Cl)ccc12 (centres undefined) [CHLOROQUINE] |  |  |  |  | 207 | Activity (Plasmodium chabaudi [18]): 100%; Activity (Plasmodium berghei [19]): 89.1%
12 | Clc1ccc(C(c2ccc(CN3CCCC3)cc2)(c2nccs2)n2ccnc2)cc1 (racemic) | 0.08 | 0.3 | 0.18 | 0.177 | 64.2 | 
13 | Clc1ccc(C(c2ccc(CN3CCCC3)cc2)(c2cccs2)n2ccnc2)cc1 (racemic) | 6.69 | 1.36 | 1.78 | 3.57 |  | 
14 | Clc1ccc(C(c2ccccc2)(c2ccc(CN3CCCC3)cc2)N2CCNCC2)cc1 (racemic) | 1.56 |  | 3.51 | 3.85 | 20.9 | IC50 (Plasmodium falciparum [17]): > 10 µM
15 | Clc1ccc(C(c2ccccc2)(c2ccc(CN3CCCC3)cc2)n2cnc3ccccc32)cc1 (racemic) | 0.376 | 1.03 | 0.023 | 0.379 |  | 
16 | Clc1cccc(C(c2ccncc2)(c2ccc(CN3CCCC3)cc2)n2ccnc2)c1 (racemic) | 0.415 | 1.23 | 0.51 | 0.587 |  | 
17 | Fc1ccc(C(c2ccc(Cl)cc2)(c2ccc(CN3CCCC3)cc2)n2ccnc2)cc1 (racemic) | 0.0015 | 0.118 | 0.38 | 0.082 | 8.2 | 
18 | CC(C)(C)OC(=O)N1CCN(Cc2ccc(C(c3cccc(Cl)c3)n3ccnc3)cc2)CC1 (racemic) | 1.52 | 5.26 | 1.07 | 4.11 |  | 
19 | Clc1cccc(C(c2ccc(CN3CCNCC3)cc2)n2ccnc2)c1 (racemic) | 0.327 | 0.516 | 0.354 | 0.411 |  | 
20 | CCN(CC)Cc1ccc(C(c2ccccc2)(c2ccc(Cl)cc2)n2ccnc2)cc1 (racemic) | 0.0414 | 0.415 | 0.00048 |  |  | 
21 | c1ccc2c(C(c3ccc(CN4CCCC4)cc3)n3ccnc3)ccnc2c1 (racemic) | 1.79 | 7.48 | 0.379 | 5.03 |  | 
22 | CCN(CC)Cc1ccc(C(c2cccc(Cl)c2)n2cncn2)cc1 (racemic) | > 10 |  | 3.7 | > 10 |  | IC50 (Plasmodium falciparum [17]): > 10 µM
23 | Clc1ccc(C(c2ccccc2)(c2ccc(CN3CCNCC3)cc2)n2ccnc2)cc1 (racemic) |  | 0.0841 |  | 0.0554 |  | CC50 at 48 h [10]: 13.7 µM; CC50 at 48 h [11]: 16.2 µM; CC50 at 48 h [16]: 15.8 µM
24 | CCN(CC)Cc1ccc(C(c2cccc(Cl)c2)n2ccnc2)cc1 (racemic) | 0.452 | 1.89 | 0.282 | 1.29 |  | 
25 | Clc1cccc(C(c2ccc(CN3CCCC3)cc2)(c2nccs2)n2ccnc2)c1 (racemic) | 1.85 | 0.484 | 0.0667 | 0.314 |  | CC50 at 48 h [10]: 80.5 µM; CC50 at 48 h [11]: 52.9 µM; Activity (Plasmodium chabaudi [6]): 73.1%; CC50 at 48 h [16]: 57.5 µM
26 | Clc1cccc(C(c2ccc(CN3CCCC3)cc2)(c2ccccn2)n2ccnc2)c1 (racemic) | 0.157 | 0.619 | 0.155 | 0.349 | 27.2 | 
